Laboratory results: ChEMBL document CHEMBL1134859, “Rapid synthesis of triazine inhibitors of inosine monophosphate dehydrogenase” (Bioorg Med Chem Lett, 2002)

Columns and labels:
[1] = biological target: Inosine-5'-monophosphate dehydrogenase 2 (Homo sapiens, UniProt P12268); test: Inhibition of human Inosine-5'-monophosphate dehydrogenase 2
CCRF-CEM = test: Inhibitory activity against human T-lymphoblast CEM cell line using T cell proliferation assay; assay type: functional, cell-based
In short: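 Human T-lymphoblast CEM cells were grown in RPMI 1640 with 10% heat-inactivated FBS and penicillin/streptomycin, then seeded at 3000 cells/well in 0.5% DMSO. Compounds were tested in triplicate from a 10 uM final top concentration in 3-fold serial dilutions. Cells were kept 72 h in humidified 5% CO2.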

| IC50 [1] | IC50 (CCRF-CEM) | Structure (SMILES) |
| --- | --- | --- |
| 32 nM | > 1000 nM | COc1cc(Nc2nc(OCc3ccccc3)nc(-c3ccccc3)n2)ccc1-c1cnco1 |
| 78 nM | > 1000 nM | COc1cc(Nc2nc(-c3ccccc3)nc(N3CCC[C@@H]3CO)n2)ccc1-c1cnco1 |
| 130 nM | > 1000 nM | COc1cc(Nc2nc(NCCC(=O)O)nc(-c3ccccc3)n2)ccc1-c1cnco1 |
| 130 nM | > 1000 nM | CNc1nc(Nc2ccc(-c3cnco3)c(OC)c2)nc(-c2cccc(C)c2)n1 |
| 160 nM | > 1000 nM | CNc1nc(Nc2ccc(-c3cnco3)c(OC)c2)nc(N2CCOCC2)n1 |
|  | > 1000 nM | COc1cc(Nc2nc(N)n(-c3ccccc3)n2)ccc1-c1cnco1 |
| 410 nM | > 1000 nM | COc1cc(Nc2nc(NCc3ccccc3)nc(-c3ccccc3)n2)ccc1-c1cnco1 |
| 130 nM | > 1000 nM | CNc1nc(Nc2ccc(-c3cnco3)c(OC)c2)nc(N2CCC[C@H]2CO)n1 |
| 390 nM | > 1000 nM | CNc1nc(Nc2ccc(-c3cnco3)c(OC)c2)nc(N2CCC[C@H]2COC)n1 |
| 18 nM | 5900 nM | COc1cc(Nc2nc(O)nc(-c3ccccc3)n2)ccc1-c1cnco1 |
| 190 nM | > 1000 nM | COc1cc(Nc2nc(-c3ccccc3)nc(N3CCOCC3)n2)ccc1-c1cnco1 |
| 58 nM | 2400 nM | COc1cc(Nc2nc(NCCc3cccnc3)nc(-c3ccccc3)n2)ccc1-c1cnco1 |
| 160 nM | > 1000 nM | COc1cc(Nc2nc(-c3ccccc3)nc(N3CCN(C=O)CC3)n2)ccc1-c1cnco1 |
| 310 nM | > 1000 nM | CNc1nc(Nc2ccc(-c3cnco3)c(OC)c2)nc(-c2ccccc2C)n1 |
| 720 nM | > 1000 nM | CNc1nc(Nc2ccc(-c3cnco3)c(OC)c2)nc(N2CCC[C@@H]2CO)n1 |
| 78 nM | > 1000 nM | COc1cc(Nc2nc(NCCCC(=O)O)nc(-c3ccccc3)n2)ccc1-c1cnco1 |
| 54 nM | > 1000 nM | COc1cc(Nc2nc(N)nc(-c3ccccc3)n2)ccc1-c1cnco1 |
| 57 nM | > 1000 nM | CNc1nc(Nc2ccc(-c3cnco3)c(OC)c2)nc(-c2ccco2)n1 |
| 620 nM | > 1000 nM | CNc1nc(NC)nc(Nc2ccc(-c3cnco3)c(OC)c2)n1 |
| > 1000 nM | > 1000 nM | COc1cc(Nc2nc(NCCc3ccccc3)nc(-c3ccccc3)n2)ccc1-c1cnco1 |
| 170 nM | > 1000 nM | CNc1nc(Nc2ccc(-c3cnco3)c(OC)c2)nc(-c2ccc(C)cc2)n1 |
| 72 nM | > 1000 nM | COc1cc(Nc2nc(-c3ccccc3)nc(N3CCC[C@H]3CO)n2)ccc1-c1cnco1 |
| 290 nM | > 1000 nM | COC[C@@H]1CCCN1c1nc(Nc2ccc(-c3cnco3)c(OC)c2)nc(-c2ccccc2)n1 |
| 250 nM | > 1000 nM | COc1cc(Nc2nc(NCC(=O)O)nc(-c3ccccc3)n2)ccc1-c1cnco1 |
| 270 nM | > 1000 nM | COc1cc(Nc2nc(-c3ccccc3)nc(N(C)C)n2)ccc1-c1cnco1 |
| 41 nM | > 1000 nM | COc1nc(Nc2ccc(-c3cnco3)c(OC)c2)nc(-c2ccccc2)n1 |
| 330 nM | > 1000 nM | COc1cc(Nc2nc(-c3ccccc3)nc(N3CCN(C)CC3)n2)ccc1-c1cnco1 |
| 45 nM | 3500 nM | COc1cc(Nc2nncc(-c3ccccc3)n2)ccc1-c1cnco1 |
|  | 390 nM | COc1c(C)c2c(c(O)c1C/C=C(\C)CCC(=O)O)C(=O)OC2 [MYCOPHENOLIC ACID] |

| Structure (SMILES) | IC50 [1] | IC50 (CCRF-CEM) |
| --- | --- | --- |
| CNc1nc(Nc2ccc(-c3cnco3)c(OC)c2)nc(-c2ccccc2)n1 | 76 nM | > 1000 nM |
